Assay outcomes (PubChem BioAssay)
ABCB6 inh 2 – blocks the human ABCB6 transporter; fluorescence ratio to DMSO, % at 10 µM; K562-ABCB6 porphyrin accumulation, flow cytometry, 1 h; hits give low values; actives 0.19% (n = 360,000); Q9NP58;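 active = fluorescence ratio to DMSO below 75%, the collection mean minus 3 SD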;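 note: signal is porphyrin accumulated inside mitochondria; 100% equals median channel fluorescence of DMSO control wells; lower ratio means ABCB6 inhibition with less porphyrin fluorescence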
Target sequence (Q9NP58 whole entry, looked up): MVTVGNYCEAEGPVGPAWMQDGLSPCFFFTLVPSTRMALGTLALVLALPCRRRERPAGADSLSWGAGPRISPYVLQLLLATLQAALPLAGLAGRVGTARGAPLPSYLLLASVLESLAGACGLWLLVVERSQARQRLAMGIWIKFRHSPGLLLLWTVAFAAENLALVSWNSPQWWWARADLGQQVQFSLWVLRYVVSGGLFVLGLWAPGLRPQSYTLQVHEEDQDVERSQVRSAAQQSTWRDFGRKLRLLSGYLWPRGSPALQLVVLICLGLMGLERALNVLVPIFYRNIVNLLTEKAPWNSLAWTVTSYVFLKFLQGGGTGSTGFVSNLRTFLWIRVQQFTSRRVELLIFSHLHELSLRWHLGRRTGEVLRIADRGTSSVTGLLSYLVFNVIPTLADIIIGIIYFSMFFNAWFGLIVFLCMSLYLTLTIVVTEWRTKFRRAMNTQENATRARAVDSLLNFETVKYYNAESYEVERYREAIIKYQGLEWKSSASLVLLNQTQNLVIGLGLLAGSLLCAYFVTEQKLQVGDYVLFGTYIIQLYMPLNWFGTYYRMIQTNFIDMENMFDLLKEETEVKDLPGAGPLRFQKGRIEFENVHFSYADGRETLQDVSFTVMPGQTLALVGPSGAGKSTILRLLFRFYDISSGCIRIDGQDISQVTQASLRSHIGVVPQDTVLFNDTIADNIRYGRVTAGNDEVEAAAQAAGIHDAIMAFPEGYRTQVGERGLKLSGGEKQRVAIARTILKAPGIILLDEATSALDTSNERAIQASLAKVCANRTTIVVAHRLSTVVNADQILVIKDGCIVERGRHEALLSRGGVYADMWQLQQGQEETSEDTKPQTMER
Xi reactivation – reactivates the inactive X chromosome in mouse fibroblasts | XiGFP mouse fibroblasts, % GFP-positive cells imaging, 3 d; cells co-treated with 5-aza-dC sensitizer; scaled so ellipticine positive control = 100% | activation, % at 7.58 µM | actives 0.055% (n = 360,000) | AID 743238;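 active = mean normalized replicate activation at least 10% and every replicate at or above 10%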;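 note: 0% = median of on-plate neutral control wells and 100% = ellipticine 6 µM median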
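System: XiGFP fibroblasts, SV40-immortalized. Medium: DMEM plus 5-aza-dC sensitizer. Doses: single point. Timing: 3 d treatment, 15 min room-temperature fixation. Control set: ellipticine 6 µM.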
Myeloid diff MLP – promotes myeloid progenitor differentiation; ER-HoxA9 myeloid progenitors, lysozyme-GFP differentiation, flow cytometry; calls only at 10 µM; actives 1% (n = 360,000);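 active = normalized GFP-positive differentiation at or above the plate's own cutoff, the solvent-only control mean plus 3 SD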;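 note: cells exposed to compound for four days before flow analysis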
Myeloid diff – myeloid differentiation induction. shares compounds with Myeloid diff MLP. ER-HoxA9 myeloid progenitors, GFP/Mac1 double-positive flow. calls only. actives 2% (n = 2,300). AID 651706;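 active = share of green or green-and-red cells above 9 and 9% in run 1 or 4 and 3% in run 2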
GFP autofluor – counter-screen for myeloid differentiation promoters: compound fluorescence | shares compounds with Myeloid diff MLP | ER-HoxA9 myeloid progenitors, no estrogen, GFP autofluorescence flow cytometry; vehicle wells 0%, positive control 100% | fluorescence response, % (no concentration beside the values) | actives 7.4% (n = 2,300) | AID 651707;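 active = over 5% cells positive for green fluorescent reporter, or over 2% positive for both it and APC stain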;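 note: range taken on the double positive population between DMSO and positive control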
The depositor's hits bear a star. The sample as a whole holds a higher share of hits than the screen did.

What do the screens show for `Cc1nc(-n2[nH]c3c(c2=O)CCCC3)[nH]c(=O)c1Cc1ccccc1`?
ABCB6 inh 2: 100.0; Myeloid diff MLP: inactive; Myeloid diff: inactive; GFP autofluor: 0.0

How did Cc1ccc(NC2=CC(=O)C(=O)c3ccccc32)c(C)c1 do in these assays?
ABCB6 inh 2: 102.0; Xi reactivation: 0.5; Myeloid diff MLP: active; Myeloid diff: inactive; GFP autofluor: 3.1*

Results for CCOc1ccccc1OCCn1ncc2ccc(OC)c(OC)c2c1=O ?
ABCB6 inh 2: 93.0; Myeloid diff MLP: inactive

What do the screens show for `Cc1cc(C(=O)Nc2nccs2)c2cc(F)ccc2n1`?
ABCB6 inh 2: 100.0; Xi reactivation: 0.0; Myeloid diff MLP: inactive; Myeloid diff: inactive; GFP autofluor: 0.3

What do the screens show for `COCCNc1nc(NCc2cccc(OC)c2)c2sc(-c3ccccc3)cc2n1`?
ABCB6 inh 2: 96.0; Xi reactivation: -0.1; Myeloid diff MLP: active; Myeloid diff: inactive; GFP autofluor: 0.0

Results for COc1cc(OC)cc(C(=O)NC(C(=O)O)C23CC4CC(CC(C4)C2)C3)c1 (stereo not given) ?
ABCB6 inh 2: 100.0; Xi reactivation: -0.1; Myeloid diff MLP: inactive

How did O=C(Nc1ccccn1)c1ccc([N+](=O)[O-])o1 do in these assays?
ABCB6 inh 2: 80.0; Myeloid diff MLP: inactive

What do the screens show for `CO[C@H]1CN(C)C(=O)c2ccc(NC(=O)c3cc(C)on3)cc2OC[C@@H](C)N(CC2CC2)C[C@@H]1C`?
Xi reactivation: -0.3

How did Cc1ccc(Cn2c(=O)n(-c3ccccc3)c(=O)c3ccc(C(=O)NCc4ccco4)cc32)cc1 do in these assays?
ABCB6 inh 2: 96.0; Xi reactivation: 0.4; Myeloid diff MLP: inactive; Myeloid diff: inactive; GFP autofluor: 1.5

How did COc1ccc(-c2cc3ccccc3n2CC(O)CN2CCC(C)CC2)cc1 (stereo not given) do in these assays?
ABCB6 inh 2: 94.0; Xi reactivation: 0.2; Myeloid diff MLP: inactive; Myeloid diff: inactive; GFP autofluor: 0.0

Results for Fc1cccc(-n2c(-c3ccco3)nc3nc4ccccc4nc32)c1 ?
ABCB6 inh 2: 108.0; Myeloid diff MLP: inactive

Results for O=C(CCc1nc2ccccc2c(=O)[nH]1)Nc1ccccc1N1CCCCC1 ?
ABCB6 inh 2: 96.0; Xi reactivation: 0.6; Myeloid diff MLP: inactive

Results for Cc1ccc(-n2nnnc2SCC(=O)NNC(=O)c2ccc([N+](=O)[O-])cc2)cc1 ?
ABCB6 inh 2: 99.0; Xi reactivation: 0.0; Myeloid diff MLP: inactive

How did O=C(NN=Cc1c(O)ccc2ccccc12)c1ccc2c(c1)OCO2 do in these assays?
ABCB6 inh 2: 98.0; Xi reactivation: -0.1; Myeloid diff MLP: inactive

How did CCOc1ccc(N(CC(=O)Nc2ccccc2Cl)S(C)(=O)=O)cc1 do in these assays?
ABCB6 inh 2: 115.0; Xi reactivation: 0.0; Myeloid diff MLP: inactive

What do the screens show for `CCOCCCNC(=O)c1c[nH]c2ccc(OCC)cc2c1=O`?
ABCB6 inh 2: 92.0; Xi reactivation: 0.0; Myeloid diff MLP: inactive

How did CC(C)C#Cc1ccc2c(c1)O[C@@H](CN(C)C)[C@@H](C)CN([C@@H](C)CO)S2(=O)=O do in these assays?
Xi reactivation: 0.0

How did CC[n+]1ccccc1/C=C1\Sc2ccc(C)cc2N1C do in these assays?
ABCB6 inh 2: 460.0; Xi reactivation: 0.5

Results for CC(=O)CC(=O)NC(=NC1CCCCC1)Nc1nc(C)cc(C)n1 ?
ABCB6 inh 2: 96.0; Myeloid diff MLP: active; Myeloid diff: inactive; GFP autofluor: 0.5

How did C=CCN(c1ccccc1OC)S(=O)(=O)c1ccc(Cl)c(C(=O)NCc2ccco2)c1 do in these assays?
ABCB6 inh 2: 96.0; Xi reactivation: 0.0; Myeloid diff MLP: active; Myeloid diff: inactive; GFP autofluor: 0.0

Results for CCCN(C)C[C@@H]1Oc2cc(C#C[C@@H](C)O)ccc2S(=O)(=O)N([C@@H](C)CO)C[C@@H]1C ?
Xi reactivation: -0.2

How did CCOC(=O)N1CCN(c2ccc(Cl)c(Cl)c2)CC1 do in these assays?
ABCB6 inh 2: 103.0; Myeloid diff MLP: active; Myeloid diff: inactive; GFP autofluor: 0.3

How did CN(C)Cc1cn(CC[C@H]2CC[C@@H](NC(=O)Nc3ccc4c(c3)OCO4)[C@@H](CO)O2)nn1 do in these assays?
Xi reactivation: 0.6

What do the screens show for `O=C(C[C@@H]1CC[C@H](NC(=O)c2ccncc2)[C@@H](CO)O1)NCCc1ccncc1`?
Xi reactivation: -0.5

What do the screens show for `CN(C)CCNC(=O)c1cccc(-c2cnc3c(NC=O)cc(-c4ccc(F)cc4)cn23)c1`?
ABCB6 inh 2: 100.0; Xi reactivation: 0.0; Myeloid diff MLP: inactive

How did COc1ccc(Cc2n[nH]c(=O)c3ccccc23)cc1OC do in these assays?
ABCB6 inh 2: 100.0; Myeloid diff MLP: inactive; Myeloid diff: inactive; GFP autofluor: 0.0

What do the screens show for `C[C@@H]1CN([C@@H](C)CO)C(=O)Cc2cc(NC(=O)NC3CCCCC3)ccc2O[C@@H]1CN(C)S(=O)(=O)c1cccs1`?
Xi reactivation: -1.4

What do the screens show for `COc1cc(S(=O)(=O)NCC2CCCO2)ccc1Br` (stereo not given)?
ABCB6 inh 2: 100.0; Myeloid diff MLP: inactive; Myeloid diff: inactive; GFP autofluor: 0.3

Results for CCCc1cc(=O)[nH]c(SCC(=O)Nc2ccccc2C#N)n1 ?
ABCB6 inh 2: 105.0; Myeloid diff MLP: inactive; Myeloid diff: inactive; GFP autofluor: 0.0

Results for CN(Cc1ccc(Cl)c(Cl)c1)C(=O)C1=CC=CN2CCS(=O)(=O)N=C12 ?
ABCB6 inh 2: 104.0; Xi reactivation: 0.1; Myeloid diff MLP: active; Myeloid diff: active; GFP autofluor: 0.0

Results for O=C(Nc1nccs1)C1CCCN(S(=O)(=O)c2cccc3cccnc23)C1 (stereo not given) ?
ABCB6 inh 2: 101.0; Xi reactivation: 0.2; Myeloid diff MLP: inactive; Myeloid diff: inactive; GFP autofluor: 0.0

How did C[C@H](NC(=O)C1CCN(C(=O)[C@@H]2CCCN2C(=O)OC(C)(C)C)CC1)C(=O)NCc1ccc(F)cc1 do in these assays?
ABCB6 inh 2: 97.0; Myeloid diff MLP: inactive

What do the screens show for `CCCC(=O)Nc1ccc2c(c1)C(=O)N(C)C[C@H](OC)[C@H](C)CN(S(=O)(=O)c1cn(C)cn1)[C@@H](C)CO2`?
Xi reactivation: 0.3

How did Cc1cc(NC(=O)CSc2nc(C3CC3)nc3sc(C)c(C)c23)no1 do in these assays?
ABCB6 inh 2: 100.0; Myeloid diff MLP: inactive; Myeloid diff: inactive; GFP autofluor: 2.7*

What do the screens show for `COC(=O)c1c(NC(=O)CSc2n[nH]c(N)n2)sc(C)c1C`?
ABCB6 inh 2: 99.0; Myeloid diff MLP: inactive
